A short description of data set [1]: Cytotoxicity against human KB cells by SRB assay. The data set is classed as cell-based. Conditions: read-out: ED50 (the source's name). Put shortly: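 Human oral epidermoid carcinoma KB cells stained with sulforhodamine B; ED50 from nonlinear regression of percent survival against compound concentration. ED50 of 50 µM or above taken as noncytotoxic; extract values in µg/mL.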
A general note: The SRB assay estimates cell density from bound dye.

In data set [2] the test system is Plasmodium falciparum. The data set can be described thus: Antimalarial activity against Plasmodium falciparum D6 by [3H]hypoxanthine uptake. The data set is classed as functional, organism-based. An outline of the steps: (§1)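 Cultured P. falciparum clones tested, parasite-specific [3H]hypoxanthine incorporation measured; zero-drug wells set as 100% incorporation. IC50 (50% inhibition of incorporation) fitted by nonlinear regression; pure compounds with IC50 < 10 µg/mL counted as active. Extract values expressed in µg/mL.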

The nature of data set [3]: Selectivity index, ratio of ED50 for human KB cells to IC50 for Plasmodium falciparum D6. The format is functional. An outline of the steps: (§2)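 Selectivity index computed as ED50 in KB cells (SRB survival assay) divided by IC50 against the P. falciparum clone from [3H]hypoxanthine incorporation, both fitted by nonlinear regression.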
Data set [4] relates to Plasmodium falciparum. The experiment in a line: Antimalarial activity against Plasmodium falciparum W2 by [3H]hypoxanthine uptake. The format is functional, organism-based. An outline of the steps:
as §1

Data set [5] is described as follows: Selectivity index, ratio of ED50 for human KB cells to IC50 for Plasmodium falciparum W2. The format is functional. An outline of the steps:
as §2

Consider six compounds from ChEMBL document CHEMBL1157285, “Antimalarial compounds from Grewia bilamellata” (J Nat Prod, 2006).

Consider `COC1=CC(=O)C=C(OC)C1(O)CC(C)=O`, for which the CC50 in data set [1] was found to be 169 µM. The IC50 (usually the concentration that gives 50% inhibition) with Plasmodium falciparum [2] amounted to 42.2 µM; with Plasmodium falciparum [4], 23 µM. Further, the “Selectivity Index” value in data set [3] is recorded as 4; in data set [5], 7.3.
On the same counts, the results for `CC(C)(O)[C@@H]1CC[C@]2(C)CC[C@]3(C)[C@H](CC[C@@H]4[C@@]5(C)CC[C@@H](O)C(C)(C)[C@@H]5CC[C@]43C)[C@@H]12` are above 90 µM, 19.8 µM, 19.1 µM, above 4.5 and above 4.7.
With `CCN(CC)CCCC(C)Nc1ccnc2cc(Cl)ccc12` (stereo unspecified) [CHLOROQUINE], in data set [1], the CC50 was 30.8 µM.
Regarding `COc1cc([C@@H]2Oc3cc4ccc(=O)oc4cc3O[C@H]2CO)cc(O)c1O` [GREWIN], the CC50 in data set [1] is above 108 µM. For the same compound, the figures for the IC50 in the data set with Plasmodium falciparum [2] and in the data set with Plasmodium falciparum [4] were 11.2 µM and 5.5 µM, respectively. Further, the “Selectivity Index” value was above 9.6 in data set [3] and above 19.7 in data set [5].
On the same counts, the results for `CC1(C)CC[C@]2(C(=O)O)CC[C@]3(C)C(=CC[C@@H]4[C@@]5(C)C[C@@H](O)[C@H](O)C(C)(C)[C@@H]5CC[C@]43C)[C@@H]2C1` [MASLINIC ACID] are 51.5 µM, 21.1 µM, 8.6 µM, 2.4 and 5.9.
On the same counts, the results for `COc1cc([C@@H]2Oc3cc(/C=C/CO)cc(OC)c3O[C@H]2CO)cc(OC)c1O` [NITIDANIN] are above 99 µM, 21.2 µM, 18.4 µM, above 4.6 and above 5.4.
